From ChEMBL document CHEMBL1123239, “Synthesis and adrenergic activity of ring-fluorinated phenylephrines” (J Med Chem, 1986)

Legend:
[1] = species on record: Cavia porcellus; assay: Compound was evaluated for its agonist potency by measurement of potentiation of 2-chloroadenosine stimulation of cyclic AMP accumulation in guinea pig cerebral cortical synaptoneurosomal preparations.; type: functional
[2] = species on record: Cavia porcellus; assay: Stimulation of [3H]phosphatidylinositol turnover in synaptoneurosomes at a concentration of 100 uM; type: functional
Summary of the method: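 Nonfiltered guinea pig cortical synaptoneurosomes prelabeled 60 min at 37 °C with 1 μM [3H]inositol in Krebs–Henseleit buffer under O2/CO2 (95:5). Washed, resuspended with 10 mM LiCl (~1 mg protein/tube). Agonist at 100 μM, 90 min at 37 °C. Stopped by centrifugation, TCA extraction; [3H]inositol phosphates measured in supernatant.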

[3] = species on record: Cavia porcellus; assay: Compound was evaluated for its agonist potency by measurement of contraction of guinea pig aortic strips; type: functional; settings: Aorta
Summary of the method: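 Cumulative concentration-response, 3–200 μM in 2–3-fold steps. Isometric tension recorded; EC50 = concentration giving half of maximal contraction to supramaximal (-)-NE (30–50 μM), measured before and after each curve.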

[4] = Compound was tested for its ability to displace [3H]WB-4101 form alpha-1 adrenergic receptor site in guinea pig cerebral cortical membranes.; design: species or system Cavia porcellus
Summary of the method: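 Guinea pig (male Hartley) cerebral cortex membranes in 50 mM Tris-HCl pH 7.4, ~0.9–1.2 mg protein/mL. […] Ki from IC50 by Cheng-Prusoff; 3–5 experiments or one in triplicate.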

[5] = target: T1, Adrenergic receptor alpha-2 (Homo sapiens, UniProt P08913+P18825+P18089); assay: (§1) Compound was tested for its ability to displace [3H]clonidine form alpha-2 adrenergic receptor site in guinea pig cerebral cortical membranes.; design: species or system Cavia porcellus; settings: target entry is the homologue from another species
T1 sequence (P08913 whole entry): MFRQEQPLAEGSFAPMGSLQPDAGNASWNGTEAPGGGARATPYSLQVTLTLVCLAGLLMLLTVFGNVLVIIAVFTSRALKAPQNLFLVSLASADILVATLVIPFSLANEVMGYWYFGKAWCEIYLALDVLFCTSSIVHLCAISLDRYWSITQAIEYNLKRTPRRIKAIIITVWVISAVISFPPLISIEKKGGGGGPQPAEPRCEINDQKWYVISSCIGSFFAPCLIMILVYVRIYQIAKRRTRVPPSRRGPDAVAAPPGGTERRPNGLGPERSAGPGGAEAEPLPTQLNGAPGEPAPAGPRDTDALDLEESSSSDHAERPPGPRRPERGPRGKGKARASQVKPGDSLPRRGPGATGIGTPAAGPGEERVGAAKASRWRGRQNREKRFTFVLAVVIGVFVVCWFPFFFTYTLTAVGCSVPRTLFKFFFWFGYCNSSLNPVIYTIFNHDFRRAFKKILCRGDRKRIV
T1 sequence (P18825 whole entry): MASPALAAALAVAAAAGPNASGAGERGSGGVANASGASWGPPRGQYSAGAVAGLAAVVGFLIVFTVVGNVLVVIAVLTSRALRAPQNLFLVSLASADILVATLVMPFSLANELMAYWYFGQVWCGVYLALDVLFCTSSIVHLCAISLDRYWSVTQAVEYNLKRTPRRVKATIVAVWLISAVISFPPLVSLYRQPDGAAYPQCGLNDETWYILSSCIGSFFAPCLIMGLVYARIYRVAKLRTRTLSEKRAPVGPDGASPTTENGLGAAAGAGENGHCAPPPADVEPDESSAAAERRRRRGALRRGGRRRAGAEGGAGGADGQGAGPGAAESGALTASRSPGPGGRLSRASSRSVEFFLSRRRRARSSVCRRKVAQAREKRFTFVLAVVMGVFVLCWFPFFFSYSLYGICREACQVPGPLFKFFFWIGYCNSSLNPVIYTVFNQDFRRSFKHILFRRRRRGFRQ
T1 sequence (P18089 whole entry): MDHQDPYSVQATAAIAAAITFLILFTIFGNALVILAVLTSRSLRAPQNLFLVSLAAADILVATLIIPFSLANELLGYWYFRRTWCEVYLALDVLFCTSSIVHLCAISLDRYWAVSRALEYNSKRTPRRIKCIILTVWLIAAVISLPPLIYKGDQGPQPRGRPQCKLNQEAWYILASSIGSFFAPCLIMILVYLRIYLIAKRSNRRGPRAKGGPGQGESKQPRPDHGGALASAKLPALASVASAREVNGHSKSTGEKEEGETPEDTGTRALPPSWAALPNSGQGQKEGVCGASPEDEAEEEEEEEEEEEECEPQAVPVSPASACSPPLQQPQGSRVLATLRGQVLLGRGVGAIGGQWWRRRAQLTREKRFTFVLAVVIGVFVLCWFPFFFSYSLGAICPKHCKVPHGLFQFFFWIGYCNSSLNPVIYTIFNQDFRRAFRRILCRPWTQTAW
Summary of the method: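 Guinea pig (male Hartley) cerebral cortex membranes in 50 mM Tris-HCl pH 7.4. […] Ki from IC50 by Cheng-Prusoff; 3–5 experiments or one in triplicate.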

[6] = Compound was tested for its ability to displace [3H]-prazosin form alpha-1 adrenergic receptor site in guinea pig cerebral cortical membranes.; design: species or system Cavia porcellus
Summary of the method: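 Guinea pig (male Hartley) cerebral cortex membranes, homogenised and washed in 50 mM Tris-HCl pH 7.4, ~0.9–1.2 mg protein/mL. 0.5 nM [3H]prazosin (Kd 0.5 nM), 30 min at 30 °C; nonspecific with 10 μM phentolamine. Ki from IC50 by Cheng-Prusoff; 3–5 experiments or one in triplicate.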

[7] = target: T1, Adrenergic receptor alpha-2; assay: as §1; design: species or system Cavia porcellus; settings: target entry is the homologue from another species; remark: listed apart in the source
Summary of the method: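 Guinea pig (male Hartley) cerebral cortex membranes in 50 mM Tris-HCl pH 7.4. Ki from IC50 by Cheng-Prusoff; 3–5 experiments or one in triplicate.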

Structure (SMILES)	EC50 [1] [µM]	Control [2] [%]	EC50 [3] [µM]	Ki [4] [µM]	Ki [5] [µM]	Ki [6] [µM]	Ki [7] [µM]
CNC[C@H](O)c1cccc(O)c1 [PHENYLEPHRINE]	26	161	27	2.5			
CNCC(O)c1cc(O)ccc1F (racemic)	4	162	11	1.3	0.23	2.1	
CNCC(O)c1cccc(O)c1F (racemic)	40	134	105	6.6		17	1.2
CNCC(O)c1ccc(F)c(O)c1 (racemic)	35	136	39	3.7	1	10	
